In ChEMBL document CHEMBL5724801, “EUbOPEN Chemogenomics Library - Multiplex” (2024):
Values joined by “and” are separate entries in the source; they are usually repeats but may differ in a detail not shown here. Identical values can stand only once.

System: HEK-293T
Assay: Multiplex assay against HEK293T
Assay type: toxicity, cell-based
Conditions: human
How it was run: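 At seeding, live cells were stained with Hoechst33342, BioTracker Green Microtubule Cytoskeleton Dye, MitoTracker Red and Annexin V Alexa Fluor 680. After compound addition they were imaged on a CQ1 microscope at 37°C and 5% CO2, and CellPathfinder machine-learning gating sorted them into Hoechst high-intensity objects or normal cells, with normal cells further split into healthy, pyknosed or fragmented nuclei and pyknosed cells into mitotic or apoptotic. Tubulin, mitochondrial-mass and membrane-permeability phenotypes are given as per cents of cells with healthy nuclei.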

[1] = 12 h, 1 µM, compound concentration 1 uM
[2] = 12 h, 10 µM, compound concentration 10 uM
[3] = 24 h, 1 µM, compound concentration 1 uM
[4] = 24 h, 10 µM, compound concentration 10 uM
[5] = 48 h, 1 µM, compound concentration 1 uM
[6] = 48 h, 10 µM, compound concentration 10 uM

With `N#Cc1ccnc(Nc2cc(C3CCN(C4COC4)CC3)cc(N3CCC(F)(F)C3)n2)c1` the “Population Apoptotic (%)” value [1] was 18.37% and 8.2%, the “Population Fragmented Nuclei (%)” value [1] was 1.49% and 2.08% and the “Population Healthy Nuclei (%)” value [1] was 25.74% and 13.19%. The “Population Hoechst High Intensity Objects (%)” value [1] was 0.98% and 0%, the “Population Membrane Permeable-Phenotype (%)” value [1] was 0% and the “Population Mitotic Cells (%)” value [1] was 81.63% and 91.8%. For the same molecule, the “Population Normal (%)” value [1] was 99.02% and 100%, the “Population Pyknosed Nuclei (%)” value [1] was 72.77% and 84.72% and the “Population Tubulin-Different-Phenotype (%)” value [1] was 32.69% and 42.11%. The “Total Cell Count” value [1] was 204 and 144, the “Population Apoptotic (%)” value [2] was 23.38% and 27.5% and the “Population Fragmented Nuclei (%)” value [2] was 5.2% and 14.04%. For the same molecule, the “Population Healthy Nuclei (%)” value [2] was 20.07% and 15.79%, the “Population Hoechst High Intensity Objects (%)” value [2] was 0.37% and 0.87% and the “Population Mitotic Cells (%)” value [2] was 76.62% and 72.5%. For the same molecule, the “Population Normal (%)” value [2] was 99.63% and 99.13%, the “Population Pyknosed Nuclei (%)” value [2] was 74.72% and 70.18% and the “Total Cell Count” value [2] was 270 and 230. For the same molecule, the “Population Apoptotic (%)” value [3] was 44.81% and 25.93%, the “Population Fragmented Nuclei (%)” value [3] was 1.81% and 1.57% and the “Population Hoechst High Intensity Objects (%)” value [3] was 0.72% and 0.78%. The “Population Membrane Permeable-Phenotype (%)” value [3] was 2.56% and 0%, the “Population Mitochondria Different-Phenotype (%)” value [3] was 41.88% and 35.29% and the “Population Mitotic Cells (%)” value [3] was 55.19% and 74.07%. For the same molecule, the “Population Normal (%)” value [3] was 99.28% and 99.22%, the “Population Pyknosed Nuclei (%)” value [3] was 55.8% and 85.04% and the “Population Tubulin-Different-Phenotype (%)” value [3] was 49.57% and 23.53%. The “Total Cell Count” value [3] was 278 and 128, the “Population Apoptotic (%)” value [4] was 63.77% and 56.46% and the “Population Fragmented Nuclei (%)” value [4] was 4.87% and 13.57%. For the same molecule, the “Population Healthy Nuclei (%)” value [4] was 17.6% and 19.91%, the “Population Hoechst High Intensity Objects (%)” value [4] was 0.74% and 0% and the “Population Membrane Permeable-Phenotype (%)” value [4] was 0% and 9.09%. The “Population Mitotic Cells (%)” value [4] was 36.23% and 43.54%, the “Population Normal (%)” value [4] was 99.26% and 100% and the “Population Pyknosed Nuclei (%)” value [4] was 77.53% and 66.52%. The “Total Cell Count” value [4] was 269 and 221, the “Population Fragmented Nuclei (%)” value [5] was 4.08% and 0.7% and the “Population Healthy Nuclei (%)” value [5] was 73.7% and 38.46%. For the same molecule, the “Population Hoechst High Intensity Objects (%)” value [5] was 0.23% and 0.69%, the “Population Membrane Permeable-Phenotype (%)” value [5] was 4.31% and 3.64% and the “Population Mitochondria Different-Phenotype (%)” value [5] was 60.62% and 56.36%. The “Population Mitotic Cells (%)” value [5] was 69.39% and 90.8%, the “Population Normal (%)” value [5] was 99.77% and 99.31% and the “Population Pyknosed Nuclei (%)” value [5] was 22.22% and 60.84%. The “Population Apoptotic (%)” value [6] was 88.68% and 82.35%, the “Population Fragmented Nuclei (%)” value [6] was 5.62% and 11.71% and the “Population Healthy Nuclei (%)” value [6] was 14.98% and 13.66%. The “Population Hoechst High Intensity Objects (%)” value [6] was 0.37% and 0.49%, the “Population Membrane Permeable-Phenotype (%)” value [6] was 5% and 3.57% and the “Population Mitotic Cells (%)” value [6] was 11.32% and 17.65%. For the same molecule, the “Population Normal (%)” value [6] was 99.63% and 99.51%, the “Population Pyknosed Nuclei (%)” value [6] was 79.4% and 74.63% and the “Total Cell Count” value [6] was 268 and 206.
For `CCOC(=O)c1cnn(-c2ccc(NC(=O)C(Cl)=C(Cl)Cl)cc2)c1C(F)(F)F`, the “Population Apoptotic (%)” value [1] was 11.04% and 11.54%, the “Population Fragmented Nuclei (%)” value [1] was 2.46% and 4.48% and the “Population Hoechst High Intensity Objects (%)” value [1] was 0.27% and 0%. For the same molecule, the “Population Membrane Permeable-Phenotype (%)” value [1] was 0.49% and 0%, the “Population Mitochondria Different-Phenotype (%)” value [1] was 37.44% and 16.67% and the “Population Mitotic Cells (%)” value [1] was 88.96% and 88.46%. For the same molecule, the “Population Normal (%)” value [1] was 99.73% and 100%, the “Population Pyknosed Nuclei (%)” value [1] was 42.08% and 77.61% and the “Total Cell Count” value [1] was 367 and 134. For the same molecule, the “Population Apoptotic (%)” value [2] was 29.28% and 34.92%, the “Population Fragmented Nuclei (%)” value [2] was 10.14% and 2.8% and the “Population Healthy Nuclei (%)” value [2] was 26.57% and 9.09%. For the same molecule, the “Population Hoechst High Intensity Objects (%)” value [2] was 0.35% and 0%, the “Population Membrane Permeable-Phenotype (%)” value [2] was 1.32% and 0% and the “Population Mitochondria Different-Phenotype (%)” value [2] was 18.42% and 46.15%. For the same molecule, the “Population Mitotic Cells (%)” value [2] was 70.72% and 65.08%, the “Population Normal (%)” value [2] was 99.65% and 100% and the “Population Pyknosed Nuclei (%)” value [2] was 63.29% and 88.11%. The “Total Cell Count” value [2] was 287 and 143, the “Population Apoptotic (%)” value [3] was 14.69% and 14.29% and the “Population Fragmented Nuclei (%)” value [3] was 1.44% and 6.88%. For the same molecule, the “Population Healthy Nuclei (%)” value [3] was 72.84% and 31.87%, the “Population Hoechst High Intensity Objects (%)” value [3] was 0.18% and 0% and the “Population Membrane Permeable-Phenotype (%)” value [3] was 2.47% and 1.96%. The “Population Mitochondria Different-Phenotype (%)” value [3] was 18.02% and 7.84%, the “Population Mitotic Cells (%)” value [3] was 85.31% and 85.71% and the “Population Normal (%)” value [3] was 99.82% and 100%. The “Population Pyknosed Nuclei (%)” value [3] was 25.72% and 61.25%, the “Population Apoptotic (%)” value [4] was 63.22% and 90.58% and the “Population Fragmented Nuclei (%)” value [4] was 11.84% and 6.41%. For the same molecule, the “Population Healthy Nuclei (%)” value [4] was 12.77% and 5.13%, the “Population Hoechst High Intensity Objects (%)” value [4] was 3.6% and 0% and the “Population Membrane Permeable-Phenotype (%)” value [4] was 0%. The “Population Mitochondria Different-Phenotype (%)” value [4] was 29.27% and 37.5%, the “Population Normal (%)” value [4] was 96.4% and 100% and the “Population Pyknosed Nuclei (%)” value [4] was 75.39% and 88.46%. The “Population Tubulin-Different-Phenotype (%)” value [4] was 29.27% and 37.5%, the “Total Cell Count” value [4] was 333 and 156 and the “Population Fragmented Nuclei (%)” value [5] was 2.62% and 2.05%. For the same molecule, the “Population Healthy Nuclei (%)” value [5] was 85.68% and 49.74%, the “Population Hoechst High Intensity Objects (%)” value [5] was 0.22% and 0% and the “Population Membrane Permeable-Phenotype (%)” value [5] was 5.07% and 1.03%. The “Population Mitochondria Different-Phenotype (%)” value [5] was 16.62% and 27.84%, the “Population Mitotic Cells (%)” value [5] was 94.87% and 81.91% and the “Population Normal (%)” value [5] was 99.78% and 100%. For the same molecule, the “Population Apoptotic (%)” value [6] was 53.58% and 95.86%, the “Population Fragmented Nuclei (%)” value [6] was 14.99% and 9.58% and the “Population Healthy Nuclei (%)” value [6] was 8.65% and 3.59%. For the same molecule, the “Population Hoechst High Intensity Objects (%)” value [6] was 1.42% and 0.6%, the “Population Membrane Permeable-Phenotype (%)” value [6] was 0% and the “Population Mitochondria Different-Phenotype (%)” value [6] was 43.33% and 100%. The “Population Normal (%)” value [6] was 98.58% and 99.4%, the “Population Pyknosed Nuclei (%)” value [6] was 76.37% and 86.83% and the “Population Tubulin-Different-Phenotype (%)” value [6] was 23.33% and 66.67%. The “Total Cell Count” value [6] was 352 and 168.
